Wee1 stabilizer: Wee1 degradation inhibitors, primary screen, cell-based, HeLa, Wee1K328M-luciferase, luminescence | Wee1-like protein kinase (Homo sapiens), P30291 | HeLa Luc-Wee1K328M stability; 100% = proteasome inhibitor MG132 effect | reporter increase, % at 5 µM | 220,000 tested, 1.2% active | AID 1321, 2008;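 active means activation above the mean of all tested compounds plus 3 SD, set per screening run, cut at about 8.8% in these data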;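 further: cells exposed to compound for 20 h before luminescence read; 0% = DMSO alone and 100% = MG132 at 30 µM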
Calpain2 inh: inhibitors of pig calpain II, primary screen, biochemical, fluorogenic peptide substrate, 1536-well; 220,000 tested, 0.37% active; inhibition, % at 16 µM; purified calpain II, 30 min;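 active means inhibition above about 50%, limit read from the data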
RBBP9 inh: human RBBP9 inhibitors, primary screen, biochemical, fluorescence polarization, FP-Rh probe, HTS. 220,000 tested, 0.2% active. Serine hydrolase RBBP9 (Homo sapiens), O75884. recombinant RBBP9. inhibition, % at 7.94 µM;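 active means inhibition above the campaign mean of all tested compounds plus 3 SD, cut at about 14% in these data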;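 further: plate controls were DMSO wells with RBBP9 for no effect and wells lacking RBBP9 protein for full effect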
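Test system: recombinant human RBBP9. Quantity: 2.5 µM RBBP9 dispensing solution, before mixing. Detection: FP readout at 525/598 nm. Reagent: Serine-hydrolase probe FP-Rh, 375 nM pre-mixing. Measure: % inhibition. Control set: DMSO-treated enzyme wells and wells lacking RBBP9. Buffer or medium: Tris-NaCl-Pluronic buffer, pH 8.0. Times: preincubation 30 min plus labeling 45 min at 25 °C.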
TNF death inh: inhibitors of TNF-alpha triggered necroptosis, primary screen, cell-based, Jurkat FADD-/-, single concentration; Jurkat FADD-/- TNF necroptosis rescue, ATP luminescence, 24 h; 0 = TNF only, 100 = no-TNF cells; activation (protection from cell death), % at 10 µM; 220,000 tested, 0.068% active; AID 463075, 2010;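 active means activation, meaning protection from cell death, of at least 50% relative to plate controls; inactive means activation below 50%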;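 further: necroptosis triggered by 40 ng/mL TNF-alpha added together with compound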
zVAD death inh: inhibitors of zVAD-triggered necroptosis, primary screen, L929 cells; AID 1377, 2008; 220,000 tested, 0.38% active; L929 zVAD necroptosis rescue, ATP luminescence, 24 h; with zVAD 60 µM; viability rescue, % at 10 µM;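 active means activation, scaled between plate controls, above about 75%, limit read from the data; inactive means activation under that limit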;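 further: 0% = zVAD with DMSO and 100% = DMSO alone without zVAD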
Pf gamet viab: late stage P. falciparum gametocyte viability inhibitors, primary screen, ATP luminescence, HTS. P. falciparum stage V gametocytes, 24 h. inhibition, % at 10.9 µM. 150,000 tested, 0.065% active;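 active means inhibition above the mean plus 3 SD of compounds within the control limits, set per campaign, cut at about 38% in these data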;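 further: 0% = DMSO wells and 100% = medium only without gametocytes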
zVAD death conf: inhibitors of zVAD-triggered necroptosis in L929, confirmation, L929 cells, duplicate runs. shares compounds with zVAD death inh. L929 zVAD-induced necroptosis rescue, ATP luminescence, 24 h. activation (protection from necroptosis), % at 10 µM. 760 tested, 16% active. AID 463117, 2010;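 active means mean protection from necroptosis of at least 50% over duplicate tests; inactive means mean protection below 50%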;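 further: 0% = cells with zVAD alone and 100% = vehicle cells without zVAD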
Active calls of the source: *; . = no result given. Rows were chosen to be rich in hits. Some 2.1% of all compounds tested hit in one or more screens of this group.

SMILES	Wee1 stabilizer	Calpain2 inh	RBBP9 inh	TNF death inh	zVAD death inh	Pf gamet viab	zVAD death conf
CC(=O)Nc1cccc(/C(C)=N/Nc2nc3ccccc3s2)c1	3.1	-60.2	-7.5	13.1	77.8*	11.4	10.6
O=C(NNC(=O)c1cccnc1)NC1CCCCC1	0.3	0.8	-4.4	0.2	-0.8	18.7	.
COc1ccc(CCNC(=O)C/C(C)=N/NC(=O)C(c2ccccc2)c2ccccc2)cc1OC	4.2	-11.3	-7.0	36.4	80.3*	-12.0	10.1
COc1ccc(N=C2CC(C)(C)CC(=O)/C2=C(/O)c2ccccc2)cc1	2.2	-0.3	2.1	-0.5	1.3	1.3	.
Cc1ccc(NC(=O)CSc2nnnn2-c2ccc3c(c2)OCO3)cc1C	-0.8	-25.4	2.0	5.3	79.0*	9.4	74.2*
Cc1ccc2c(c1)C(=C(C#N)C#N)C(=O)N2CCN1CCCCC1	-4.1	-25.9	-1.6	6.4	89.8*	-19.6	39.2
CCc1nn(-c2ccccc2)c(=S)c2ccccc12	3.4	18.7	-7.7	-2.4	-0.8	19.3	.
C/C(=N\NC(=O)COc1ccc(C(C)(C)C)cc1)c1ccc(N2CCOCC2)cc1	-1.0	-16.6	-6.0	2.5	3.8	.	.
O=C(NNC(=O)c1ccc(NC(=O)c2ccccc2)cc1)Nc1ccccc1	-3.3	-31.7	-4.8	1.9	75.6*	6.5	37.3
O=C(NCc1ccccc1Cl)C1CCCN(S(=O)(=O)c2cccc3nsnc23)C1 (stereo not drawn)	-1.3	-24.8	-14.8	-0.5	-0.4	1.4	.
O=C(C[C@@H]1C/C=C/CC[C@@H](Cc2ccc(F)cc2)C(=O)O[C@@H](c2ccccc2)CNC1=O)NCCO	.	.	.	.	.	7.6	.
CC(C)Nc1nnc(SCC(=O)Nc2ccc3c(c2)C(=O)c2ccccc2C3=O)s1	5.6	-61.9	11.4	1.6	80.7*	.	44.7
Cc1ccc(C2CC(=O)NC(SCC(=O)Nc3nccs3)=C2C#N)cc1 (stereo not drawn)	4.2	-25.4	-5.4	92.4*	96.0*	-3.6	84.7*
O=C(COC(=O)CC1CC2CCC1C2)Nc1ccc(F)cc1 (stereo not drawn)	-0.1	12.3	-0.9	0.7	1.0	-11.6	.
COc1ccccc1NC(=O)NS(=O)(=O)c1ccc(C)cc1	2.0	27.6	1.0	1.5	1.0	.	.
CCCCn1c(=O)nc2n(-c3ccccc3C)c3ccccc3cc-2c1=O	-2.4	-482.2	-5.8	0.5	0.4	-4.9	.
CCOC(=O)CCCNC(=O)CCNC(=O)c1ccc(OCC(C)C)cc1	4.6	-4.6	-2.3	5.1	0.1	15.6	.
COc1cccc(C(=O)NC2CCN(C(=O)N3c4ccccc4Sc4ccccc43)CC2)c1	2.0	39.9	-4.8	-6.9	1.3	6.4	.
CC(C)OCCCNC(=S)Nc1ccc(S(N)(=O)=O)cc1	-1.0	-3.5	0.8	2.8	75.5*	16.1	1.6
CCOCCOC(=O)c1ccc(NC(=O)c2cc3ccccc3o2)cc1	.	.	.	.	.	14.6	.
CCOc1ccc2nc(NC(=O)C3CCCN(S(=O)(=O)c4cccs4)C3)sc2c1 (stereo not drawn)	-0.4	-158.9	-22.9	1.1	88.3*	12.5	5.1
Cc1cccc(NC(=O)Cn2c(/C=C/c3ccccc3)nc3ccccc32)c1	-2.3	-281.0	-14.3	1.6	-0.1	.	.
O=C(Nc1ccccc1)Nc1nccs1	-1.8	6.9	-11.7	7.2	84.6*	-48.5	7.9
O=C(CSCc1c(Cl)cccc1Cl)Nc1ccc2c(c1)OCCO2	-0.2	17.2	-6.0	2.7	.	21.1	.
O=C(Nc1ccc(NC(=O)c2ccccc2O)cc1)Nc1ccc(F)cc1F	0.6	-144.1	-11.3	9.8	78.0*	7.7	33.3
CSc1nc2ccc(Nc3nc(N4CCOCC4)nc(N4CCOCC4)n3)cc2s1	0.3	-38.7	-1.3	0.9	84.1*	12.1	1.8

High-throughput results from PubChem.
